The source of these data is ChEMBL document CHEMBL4033667, “Design, synthesis, and identification of a novel napthalamide-isoselenocyanate compound NISC-6 as a dual Topoisomerase-IIα and Akt pathway inhibitor, and evaluation of its anti-melanoma activity” (Eur J Med Chem, 2017).

pIC50: −log10 of the molar value. Some results are limits rather than exact numbers.

For data set [1], the system named is UACC-903. The data set is described as follows: Induction of apoptosis in human UACC-903 cells assessed as increase in caspase 3/7 activity by measuring viable cells at 10 uM after 24 hrs by 7-AAD staining-based fluorescence assay (reference value: 77.50%). The format is functional. In outline: (§1)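 Muse caspase-3/7 kit on UACC903 cells after 24 h at given doses or DMSO. Cell-permeant NucView DEVD-linked DNA dye fluoresces after cleavage by active caspase 3/7. 7-AAD marks cells with compromised membranes. Gates: live, early apoptotic (caspase+/7-AAD−), late apoptotic (both +), necrotic (7-AAD+ only).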

Data set [2] concerns UACC-903. The data set is described as follows: Antiproliferative activity against human UACC-903 cells harboring BRAF V600E mutant after 24 hrs by MTT assay. The format is functional, cell-based. The conditions noted are these: UACC-903, 24 h. In outline:
(§2)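 MTT viability in melanoma lines grown in DMEM with 10% FBS and pen/strep at 37 °C, 5% CO2. 3000 cells/well, settled overnight, then exposed to compound (0 to 50 µM) in triplicate for 24, 48 or 72 h. MTT (5.0 mg/mL solution) added 3 h before termination. IC50 from non-linear regression (variable slope), mean ± SD.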
(In general: Tetrazolium dyes change colour on reduction, which living cells bring about.)

For data set [3], the system named is UACC-903. The data set is described as follows: Induction of apoptosis in human UACC-903 cells assessed as increase in caspase 3/7 activity by measuring early apoptotic cells at 5 uM after 24 hrs by 7-AAD staining-based fluorescence assay (reference value: 16.08%). Type of data set: functional. In outline: as §1
Data set [4] concerns the target RAC-alpha serine/threonine-protein kinase (Homo sapiens) (UniProt P31749). Briefly: Inhibition of Akt-phosphorylation in human UACC-903 cells after 24 hrs by Western blot analysis. The format is cell-based. In outline: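 UACC903 cells treated with increasing doses for 24 h, then lysed in RIPA with protease and phosphatase inhibitors and spun 15,000 rpm for 10 min. Lysates resolved on 4-12% gel, moved to PVDF and probed for phospho-Akt and pan-Akt. β-actin served as loading control; detection by ECL.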
For orientation: Immunoblotting shows a protein as a band on a membrane.

Data set [5] relates to Mus musculus. The data set is described as follows: Toxicity in Harlan Sprague Dawley mouse xenografted with human UACC-903 cells assessed as body weight loss at 0.6 umole, ip administered 3 times a week measured during compound dosing relative to control. The format is organism-based. To be noted: in vivo. The essentials: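 5×10^6 UACC 903 cells in 0.2 mL DMEM/10% FBS injected s.c. into both flanks of 4-6 week female athymic nude mice. From day 6, randomised groups (5 mice, 2 tumours each) received i.p. DMSO or 0.6 µmole in DMSO (100 µL) three times weekly. Caliper tumour volume and body weight taken thrice weekly to day 40; mean ± SEM.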
A general note: In xenograft studies the graft and the host belong to different species.

Data set [6] has as its system NHDF. The data set is described as follows: Cytotoxicity against human NHDF cells assessed as reduction in cell viability at 2.5 uM after 48 hrs by MTT assay. Type of data set: cell-based. In outline: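 nHDF normal fibroblasts grown in serum-free fibroblast basal medium with growth kit and pen/strep/amphotericin B. Treated 48 h at set concentrations, with viability read by MTT assay.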

Data set [7] can be described thus: Antiproliferative activity against human A375M cells harboring BRAF V600E mutant after 72 hrs by MTT assay. Type of data set: functional, cell-based. In outline:
as §2

For data set [8], the system named is UACC-903. Briefly: Induction of apoptosis in human UACC-903 cells assessed as increase in caspase 3/7 activity by measuring necrotic cells at 10 uM after 24 hrs by 7-AAD staining-based fluorescence assay (reference value: 0.34%). Type of data set: functional. In outline: as §1
Data set [9] concerns UACC-903. The data set is described as follows: Induction of apoptosis in human UACC-903 cells assessed as early apoptotic cells at 10 uM after 24 hrs by Annexin-V/7-AAD staining-based fluorescence assay (reference value: 13.15%). Type of data set: functional.
Data set [10] in a line: Antiproliferative activity against human 1205 Lu cells harboring BRAF V600E mutant after 72 hrs by MTT assay. The format is functional, cell-based. The essentials: as §2
The test system of data set [11] is UACC-903. The data set is described as follows: Induction of apoptosis in human UACC-903 cells assessed as increase in caspase 3/7 activity by measuring late apoptotic cells at 10 uM after 24 hrs by 7-AAD staining-based fluorescence assay (reference value: 6.08%). Type of data set: functional. The essentials: as §1

Chain of RAC-alpha serine/threonine-protein kinase (Homo sapiens) (P31749 whole entry): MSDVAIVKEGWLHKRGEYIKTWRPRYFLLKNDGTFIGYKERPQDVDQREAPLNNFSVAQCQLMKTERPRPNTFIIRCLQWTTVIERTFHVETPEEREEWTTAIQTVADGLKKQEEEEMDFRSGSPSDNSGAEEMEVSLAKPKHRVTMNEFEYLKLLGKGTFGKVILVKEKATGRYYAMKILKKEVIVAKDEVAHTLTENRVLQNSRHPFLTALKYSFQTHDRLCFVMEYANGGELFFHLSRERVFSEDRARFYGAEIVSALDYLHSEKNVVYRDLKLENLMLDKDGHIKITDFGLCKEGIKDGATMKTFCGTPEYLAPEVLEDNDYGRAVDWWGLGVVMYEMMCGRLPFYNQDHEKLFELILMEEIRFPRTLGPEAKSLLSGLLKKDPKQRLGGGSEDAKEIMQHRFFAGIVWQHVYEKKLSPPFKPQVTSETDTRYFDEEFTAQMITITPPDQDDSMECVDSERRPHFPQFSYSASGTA

The pIC50 is the IC50 on a negative log10 scale, so that one unit is a factor of ten. Read a high pIC50 as a small IC50. Take `O=C1c2cccc3cccc(c23)C(=O)N1CCCCCCN=C=[Se]`: the Activity was 54.44% in data set [1]; 20.72% in data set [3]; “Non-Toxic” in data set [5]; > 70% in [6]; 0.8% in [8]; 35% in data set [9]. Moreover, the Activity in data set [11] is on record as 41.76%. Also, the pIC50 is 4.87 in data set [2], 5.36 in data set [7] and 4.87 in data set [10]. Besides, the inhibition entry in data set [4] was “Dose-dependent effect”.
